ChEMBL document CHEMBL4513216, “Probing the Open Global Health Chemical Diversity Library for Multistage-Active Starting Points for Next-Generation Antimalarials” (ACS Infect Dis, 2020)

Test: Toxicity liver stage against HepG2, at 10uM
Type: cell-based
Set-up: test concentration 10 uM, cell line HepG2-A16-CD81EGFP
Settings: human, HepG2-A16-CD81EGFP cells; read-out: INHIBITION
In short: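 Uninfected HepG2-A16-CD81EGFP cells, 3 × 10^3 per well, 1536-well, plated on prespotted compound at 10 μM final, parasite-free screening media added to match infected plates; puromycin 10 μM positive, DMSO 0.5% negative; run in parallel with 48 h PbLuc assay at 37 °C, 5% CO2; viability by CellTiter-Glo luminescence, normalized to controls.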

| Structure (SMILES) | cytotoxicity at 10 µM |
| --- | --- |
| CC(=O)N1CCCC(C(=O)Nc2ccccc2Cc2ccccc2)C1 (centres undefined) | 3.88% |
| COCCOc1ccc(-c2noc([C@@H]3CCCN3C3CCC3)n2)cn1 | -4.26% |
| CO[C@@H]1CN(c2ccccc2)S(=O)(=O)[C@@]12CCN(C)C2 | 3.33% |
| COc1cccc(CN2CC(O)CN(S(C)(=O)=O)CC2=O)c1OC (centres undefined) | -0.686% |
| COc1ccc(CNc2c(N3CCN(C)CC3)c(=O)c2=O)cc1 | 2.4% |
| O=c1c(NCCc2ccc(O)cc2)c(NCc2ccncc2)c1=O | -5.46% |
| O=C(c1ccc[nH]1)N1CCO[C@H]2CC(COCc3ccccn3)C[C@@H]21 (some centres undefined) | 0.718% |
| Cc1ccc(CN2CC[C@@H](N(C)C(C)C)[C@@H]2Cc2ccccc2)o1 | -3.52% |
| CCOC1Sc2nnc(C)n2N=C1c1ccc(Cl)cc1 (centres undefined) | 11.3% |
| CCc1nn(-c2cc(Oc3ccccc3)nc(C)n2)c(N)c1C#N | 3.62% |
| Cc1noc([C@H]2C[C@H]3OCC[C@H]3N(S(=O)(=O)C3CC3)C2)n1 | -10.5% |
| CCS(=O)(=O)N1CCC(c2nc3ccc(-c4ccccc4)cn3n2)CC1 | -7.41% |
| Cc1cc(C)n(Cc2cccc(C(=O)NCCN3CCOCC3)c2)n1 | -12.8% |
| Cc1cccc(CN2CCOCC2c2[nH]ncc2C)n1 (centres undefined) | 6.91% |
| O=C(O)CCCN1C[C@@H](c2ccccc2F)[C@@]2(CCCCC(=O)N2)C1 | 4.6% |
| CCCn1nc(C)c(C(=O)N(C)[C@@H]2CC[C@@H](N3CCCC3)[C@@H]2O)c1C | 2.28% |
| CS(=O)(=O)CCCN1CCSCC1c1ccc(Cl)cc1 (centres undefined) | -14.5% |
| CC(C)CNC(=O)C(C)N1CCN(C2CCN(C(C)C)CC2)CC1 (centres undefined) | -7.09% |
| O=C(Cn1ccc(=O)[nH]c1=O)NCc1cccnc1OCC(F)(F)F | -5.88% |
| Cc1csc(N(C)C(=O)C2CC(=O)N(c3ccccc3F)C2)n1 (centres undefined) | 9.95% |
| CN(C(=O)c1ccncc1)c1ccccc1S(C)(=O)=O | 7.39% |
| Cc1[nH]ncc1C(=O)NCC1CCC2(CC1)OCCO2 | -8.2% |

| Structure (SMILES) | cytotoxicity at 10 µM |
| --- | --- |
| Cc1cc(C)n(-c2cncc(NCCNC(=O)c3cccnc3)n2)n1 | 7.45% |
| O=C(CCNS(=O)(=O)c1ccc(F)cc1)NCc1ccoc1 | -6.08% |
| CC(O)CN1CCN(C(=O)c2cnn(-c3ccccc3Cl)c2)CC1 (centres undefined) | -8.9% |
| Cc1ccc(C2COCCN2C(=O)c2ccc(C#N)cc2)o1 (centres undefined) | -5.08% |
| CC1CN(C(=O)Nc2ccc(Cl)c(C(=O)NC3CC3)c2)CC(C)(C)O1 (centres undefined) | 6.5% |
| Cc1nn(C)c(N2CCOCC2)c1CNCc1cccnc1 | 7.11% |
| Cc1cc(S(=O)(=O)NC(=O)CCc2cccnc2)c(C)s1 | 8.28% |
| CC(C)(C)C(=O)NS(=O)(=O)c1ccc(F)cc1C(F)(F)F | -1.18% |
| Cc1cc(SC(C)(C)C)ccc1NCC(=O)NC(N)=O | -17.1% |
| Cc1nnc(C(C)N2CCc3[nH]c4ccccc4c3C2)o1 (centres undefined) | -9.42% |
| COc1cccc(NC(=O)NCC(Cc2cnn(C)c2)C(N)=O)c1 (centres undefined) | -6.52% |
| Cc1noc(C)c1CC(=O)N1CCCN(C)c2ccc(Cl)cc21 | 9.71% |
| CC(C1CC1)N(CC(=O)NCC(F)(F)F)C1CC1 (centres undefined) | -4.42% |
| O=S(=O)(Cc1ccccc1)NCCc1nnc2n1CCC2 | 14.5% |
| CN(C)C(=O)CCCS(=O)(=O)Cc1cc(Cl)c2c(c1)OCCO2 | 2.47% |
| COc1ccc(CN(CCC#N)CCN2CCOCC2)c(OC)c1 | -1.39% |
| CN(C1CCCC1)C(C)(C)C(=O)NCCNC(N)=O | -46.3% |
| C[S+]([O-])c1nncn1CC(=O)c1ccc2c(c1)CCO2 (centres undefined) | -2.85% |
| COc1ccc(OCC(=O)NS(=O)(=O)c2cc(F)ccc2F)cc1 | -19.5% |
| Cc1ccc(CNCC2CCc3nnc(C(C)C)n3C2)s1 (centres undefined) | -4.43% |
| COC1COC2(CCN(C(=O)c3ccc4ccccc4c3)CC2)C1 (centres undefined) | -98.4% |
| CCOCC(=O)N1CCc2nc(C)nc(NC(C)C)c2CC1 | -98.7% |

| Structure (SMILES) | cytotoxicity at 10 µM |
| --- | --- |
| CS(=O)(=O)N1CCC2(CCN(C(=O)c3cccs3)CC2)CC1 | -108% |
| COC1COC2(CCN(S(=O)(=O)c3ccc(F)cc3)CC2)C1 (centres undefined) | -95.9% |
| Cc1cnc(N2CCc3onc(COc4cccnc4)c3C2)nc1 | -111% |
| O=C(c1ccncc1)N1C[C@@H]2OCCN(CCN3CCCC3)[C@@H]2C1 | -77.1% |
| CN(Cc1cncnc1)[C@H]1CN(Cc2ccco2)[C@@H]2CCCO[C@@H]21 | -78.7% |
| CC(=O)N1CCCC2(CCN(C(=O)c3ccc(Cl)c(C(F)(F)F)c3)C2)C1 (centres undefined) | -74.4% |
| O=C(N1CCCC1)N1CCc2ncnc(C3CCOC3)c2CC1 (centres undefined) | 3.45% |
| CS(=O)(=O)NCc1ncn2c1CN(C(=O)CC1CCCC1)CCC2 | 4.79% |
| CCNc1ncc(C(=O)NCc2ccc3nsnc3c2)cn1 | 2.34% |
| Cc1ccsc1CN(Cc1ncccc1C(=O)O)C1CC1 | -5.8% |
| CCN1CC(C(=O)N2CCc3cc(C(N)=O)n(C)c3C2)CC1=O (centres undefined) | -47.5% |
| O=C1NCC2(CCCN(C(=O)c3c[nH]nc3C3CCCCC3)C2)O1 (centres undefined) | 8.72% |
| Cc1nc2c(c(NCc3ccc(-c4ccccn4)s3)n1)CCNCC2 | -59.5% |
| Cc1c(C(=O)N2C[C@@H](CN(C)CCO)[C@@H](CO)C2)sc2ccccc12 | -11% |
| COCCC1CCCCN1Cc1nc(C2CC2)no1 (centres undefined) | 8.53% |
| NC(=O)CN1CC2(CCC1=O)CCN(C(=O)c1ccccc1F)CC2 | 23.5% |
| COCCn1ccnc1CN1CCc2[nH]cnc2C1c1cnn(C)c1C (centres undefined) | -2.77% |
| CC(C)[C@H]1CN(S(C)(=O)=O)C[C@@H]1NC(=O)c1ccnc(N)c1 | 8% |
| CCOc1ccc(OCc2nccc(-c3cc(C(=O)O)ccn3)n2)cc1 | -11.8% |
| CC(C)n1ccnc1C1CCCN(c2ccncc2F)C1 (centres undefined) | -4.96% |
| Cc1cc(N2CCC(O)(C(=O)O)CC2)nc2ccccc12 | -41.5% |
| CC(C)c1cc(=O)[nH]c(-c2ccccc2CN2CCCC2C)n1 (centres undefined) | 10.4% |

| Structure (SMILES) | cytotoxicity at 10 µM |
| --- | --- |
| O[C@@H]1CN(CC2=Cc3cc(Cl)ccc3OC2)CC[C@H]1N1CCCCCC1 | 1.9% |
| COc1cc2c(cc1-c1nc3c(cnn3C(C)C(C)C)[nH]1)OCO2 (centres undefined) | 8.61% |
| COc1ccc(C(C(=O)O)N2CCCN(C3CCCC3)CC2)cc1OC (centres undefined) | 7.44% |
| CCC(C)NC(=O)CCc1ccc(OCC(F)(F)F)c(OC)c1 (centres undefined) | -3.27% |
| OCCn1nccc1C1CCN(CCOc2cccc(F)c2)CC1 | -10.8% |
| CCc1cnc(CN(C(C)=O)C2CCN(CCN3CCCCC3)C2)o1 (centres undefined) | -3.63% |
| Cc1cnn(CCNCc2cccc(C#N)c2)c1 | -2.01% |
| CCS(=O)(=O)c1ccccc1N1CCC(N)CC1 | 3.03% |
| CN(Cc1noc(C2CC2)n1)C1CCN(CC(=O)N2CCOCC2)C1 (centres undefined) | -5.25% |
| CCc1nc(C2CCCN2CCCS(N)(=O)=O)no1 (centres undefined) | -6.66% |
| Cc1nc(CCNC(=O)NC(C)Cn2cccn2)cs1 (centres undefined) | -1.85% |
| O=C1CC(N(C(=O)c2ccc(Cl)c(Cl)c2)C2CC2)C(=O)N1 (centres undefined) | 0.0791% |
| CC(NC(=O)NCCn1ccnc1)c1ccc2c(c1)OCCO2 (centres undefined) | -9.44% |
| O=C(CCc1cscn1)N1CCCC(n2cncn2)C1 (centres undefined) | -3.81% |
| Cc1ccc(CNC(=O)CN2CCCC(Cn3cncn3)C2)cc1 (centres undefined) | -11.5% |
| CC(C)C(=O)N(C)CC(=O)Nc1ccc(Br)cn1 | -6.22% |
| c1cnn(CC2CCCCN2Cc2nc(-c3ccoc3)no2)c1 (centres undefined) | -5.22% |
| Cc1nc(C(=O)N2CCCC2c2noc(C3CC3)n2)c[nH]1 (centres undefined) | -7.06% |
| Cc1cc(NC(=O)CCN2CCCC2Cn2cccn2)no1 (centres undefined) | -5.09% |
| CC(NC(=O)Cn1cc(-c2ccccc2)cn1)C1CC1 (centres undefined) | 1.36% |
| CN(c1cccnn1)C1CCN(C(=O)c2ccc3c(c2)COC3)CC1 | -12% |
| Cc1noc(CN2CCOC(CN(C)C)C2)n1 (centres undefined) | -6.61% |

| Structure (SMILES) | cytotoxicity at 10 µM |
| --- | --- |
| CC(C)(C)c1n[nH]c(C2CN(C(=O)CCC3CC3)CCO2)n1 (centres undefined) | -12.7% |
| O=C(CCCOCc1ccccc1)N1CCCC1c1ccccn1 (centres undefined) | -14.4% |
| COCCOc1ccc(NC(=O)N(C)Cc2ccsc2)cn1 | -2.81% |
| O=C(NCC1CCSCC1)N(CCCO)C1CCc2ccccc21 (centres undefined) | 5.77% |
| COc1ccc(CN(C)CC(=O)NC2(C)CCS(=O)(=O)C2)cc1F (centres undefined) | 7.44% |
| CN(c1ccc(F)c(F)c1)S(=O)(=O)c1cc(C(=O)O)cs1 | -4.89% |
| COc1ccc(C(C)NC(=O)Cn2ccc(=O)n(C)c2=O)cc1OC (centres undefined) | -9.09% |
| CCn1cnnc1C1CCN(C(=O)COCCc2ccccc2)CC1 | 0.602% |
| O=C(O)c1csc(S(=O)(=O)Nc2cccc(OC(F)F)c2)c1 | -2.63% |
| Cc1cc(C[C@@H]2COC[C@H]2NCc2ccc(Br)s2)on1 | 3.6% |
| Cc1ccc(S(=O)(=O)N2CC[C@H]3CO[C@H](CN(C)C)[C@H]3C2)cc1 | -98.3% |
| CN(Cc1ccco1)Cc1cnc2n1CCN(S(C)(=O)=O)CC2 | -2.75% |
| CC(C)c1nn(C)cc1CNC1CCOc2ccccc21 (centres undefined) | 0.923% |
| Cc1ccc(CN2CCC3(CC2)C(=O)N(C)c2ccccc23)s1 | -5.68% |
| CC(C)NC(=O)[C@@H]1CC[C@@H]2[C@@H](CCN2Cc2ccc3ccccc3n2)O1 | 3.98% |
| Fc1ccc(CN2Cc3nccn3CC(CN3CCOCC3)C2)cc1 (centres undefined) | -73.7% |
| CCN1CCOCC12CCN(c1cnccn1)CC2 | -111% |
| CC(C)N1CCO[C@@H]2CN(C(=O)NCc3ccccc3)CC[C@@H]2C1 | -102% |
| Cc1ncccc1NC(=O)[C@H]1C[C@@H]2CCN(Cc3nccs3)C[C@@H]2O1 | 0.976% |
| CN1CCN(Cc2cccnc2)C(=O)C12CCN(Cc1ccco1)CC2 | -4.34% |
| CCOCC(=O)N1C[C@@H]2CCN(c3cnccn3)C[C@@H]2C1 | 1.2% |
